In ChEMBL document CHEMBL2380287, “PEG mediated synthesis and pharmacological evaluation of some fluoro substituted pyrazoline derivatives as antiinflammatory and analgesic agents” (2013) one finds inhibition in vivo data, which are given here for 15 compounds.

In the experiment the test system is Rattus norvegicus. In words: Analgesic activity in rat at 25 mg/kg, po after 60 mins by radiant heat tail flick method relative to control. As to conditions: 1 h. In kind it is functional. The method in brief:
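Rats, six per group, were dosed orally at 25 mg/kg. Analgesia was measured at 60 min by the radiant heat tail flick method and expressed as percentage analgesia. Animals were kept on a 12/12 h light/dark cycle with free access to water and standard pellet diet.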
In general terms: Hot-plate and tail-flick tests time the reaction to a heat stimulus.
Take `Cc1ccc(-c2nn(-c3ccccc3)cc2C2CC(c3ccc(F)cc3)=NN2c2ccccc2)cc1` (stereo not given): the inhibition in vivo at 25 mg/kg was found to be 110%.

With `CC(=O)N1N=C(c2ccc(F)cc2)CC1c1cn(-c2ccccc2)nc1-c1ccc(F)cc1` (stereo not given), the inhibition in vivo at 25 mg/kg was found to be 43%.

For `CC(=O)N1N=C(c2ccc(F)cc2)CC1c1cn(-c2ccccc2)nc1-c1ccc(Cl)cc1` (stereo not given), the inhibition in vivo at 25 mg/kg came to 44%.

Turning to `CC(=O)N1N=C(c2ccc(F)cc2)CC1c1cn(-c2ccccc2)nc1-c1ccccc1` (stereo not given), the inhibition in vivo at 25 mg/kg was 35%.

Regarding `Fc1ccc(C2=NN(c3ccccc3)C(c3cn(-c4ccccc4)nc3-c3ccc(Br)cc3)C2)cc1` (stereo not given), the inhibition in vivo at 25 mg/kg worked out at 71%.

For `COc1ccc(-c2nn(-c3ccccc3)cc2C2CC(c3ccc(F)cc3)=NN2c2ccccc2)cc1` (stereo not given), the inhibition in vivo at 25 mg/kg amounted to 66%.

For the compound `CC(=O)N1N=C(c2ccc(F)cc2)CC1c1cn(-c2ccccc2)nc1-c1ccc(C)cc1` (stereo not given), the inhibition in vivo at 25 mg/kg amounted to 110%.

For the compound `CC(=O)N1N=C(c2ccc(F)cc2)CC1c1cn(-c2ccccc2)nc1-c1ccc(Br)cc1` (stereo not given), the inhibition in vivo at 25 mg/kg turned out to be 71%.

Take `O=[N+]([O-])c1cccc(-c2nn(-c3ccccc3)cc2C2CC(c3ccc(F)cc3)=NN2c2ccccc2)c1` (stereo not given): the inhibition in vivo at 25 mg/kg was 108%.

Take `CC(=O)Oc1ccccc1C(=O)O` [ASPIRIN]: the inhibition in vivo at 25 mg/kg was 119%.

Take `CC(=O)N1N=C(c2ccc(F)cc2)CC1c1cn(-c2ccccc2)nc1-c1cccc([N+](=O)[O-])c1` (stereo not given): the inhibition in vivo at 25 mg/kg stood at 109%.

For `Fc1ccc(C2=NN(c3ccccc3)C(c3cn(-c4ccccc4)nc3-c3ccc(F)cc3)C2)cc1` (stereo not given), the inhibition in vivo at 25 mg/kg was determined as 41%.

`Fc1ccc(C2=NN(c3ccccc3)C(c3cn(-c4ccccc4)nc3-c3ccc(Cl)cc3)C2)cc1` (stereo not given): the inhibition in vivo at 25 mg/kg was determined as 43%.

Consider `Fc1ccc(C2=NN(c3ccccc3)C(c3cn(-c4ccccc4)nc3-c3ccccc3)C2)cc1` (stereo not given), for which the inhibition in vivo at 25 mg/kg was determined as 35%.

`COc1ccc(-c2nn(-c3ccccc3)cc2C2CC(c3ccc(F)cc3)=NN2C(C)=O)cc1` (stereo not given): the inhibition in vivo at 25 mg/kg amounted to 66%.

Usually inhibition in vivo stands for the change of the read-out against control, counted positive when it falls.
